Assay results: PMC3869895 (Investigational New Drugs, 2013)
“Also recorded” adds a separate entry of the source.

Legend:
[1] = tested on: patients with advanced solid tumors; test: Phase I 3+3 dose escalation: dose limiting toxicities and adverse events; type: in vivo, human
[2] = Pharmacokinetic analysis of total and unbound RO4929097 in serial plasma; type: in vivo, human
advanced solid tumors = test: Antitumor activity by RECIST 1.1; type: in vivo, human; details: with gemcitabine
Outline: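 Oral test compound once daily on days 1–3, 8–10, […] and 22–24 of 28-day cycles, fasting, with IV gemcitabine 1,000 mg/m2 on days 1, 8 and 15. Measurable disease required. Radiographic restaging every 2 cycles, scored by RECIST 1.1. Prolonged stable disease means stable disease for 4 or more months. Treatment continued until unacceptable toxicity, progression, withdrawal or study completion.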

[3] = stated as given in discussion; no reference given; cited from earlier work
gamma secretase = details: cited from earlier work
xenograft models = details: intermittent and daily dosing in xenograft models; cited from earlier work
[4] = in vitro; rather than overt cell death; no reference given; cited from earlier work
[5] = tested on: circulating angiogenesis factors; details: in vitro; cited from earlier work
[6] = cited from earlier work
[7] = dose level 3 (45 mg) + gemcitabine, CTCAE v4

For `CC(C)(C(=O)NCC(F)(F)C(F)(F)F)C(=O)N[C@@H]1C(=O)Nc2ccccc2-c2ccccc21` [RO4929097], the “DLT Event” value ([1]; dose level 2 (30 mg) + gemcitabine) was “Transaminitis”, the “Grade of DLT event Transaminitis” value ([1]; dose level 2 (30 mg) + gemcitabine, CTCAE v4) was 3 and the “DLT Event” value ([1]; dose level 3 (45 mg) + gemcitabine) was “Transaminitis; also recorded: Maculopapular rash”. The “Grade of DLT event Maculopapular rash” value [1, 7] was 3, the “Grade of DLT event Transaminitis” value [1, 7] was 3 and the “DLT Event” value ([1]; dose level 4 (90 mg) + gemcitabine) was “Transaminitis”. For the same molecule, the “Grade of DLT event Transaminitis” value ([1]; dose level 4 (90 mg) + gemcitabine, CTCAE v4) was 3, the “Grade of DLT event <75 % RO doses” value ([1]; dose level 4 (90 mg) + gemcitabine, secondary to prolonged neutropenia) was 3 and the maximum tolerated dose ([1]; in combination with gemcitabine, exceeded at this dose) was under 90 mg. The “autoinduction (Day 10: Day 1 total and free AUC 0-24)” value ([2]; dose levels 45 and 90 mg) was “presence of autoinduction”, the “day 10: day 1 areas under the curve” value ([2]; with increasing dose levels) was “below 1” and the “stable disease > 4 months (prolonged stable disease), number of patients” value (advanced solid tumors; 18 patients enrolled) was 3 patients. For the same molecule, the “Best response (RECIST 1.1)” value (advanced solid tumors; one patient with nasopharyngeal carcinoma, 45 mg dose level) was “partial response”, the half-life [3] was “approximately 20 h” and the “inhibition of gamma secretase” value (gamma secretase) was “potent inhibitor”. For the same molecule, the antitumor activity (xenograft models) was “demonstrates antitumor activity”, the cell phenotype [4] was “more flattened phenotype” and the “expression of circulating angiogenesis factors” value [5] was “reduce the expression”. The protein binding [6] was “highly protein bound”.
